Experimental data from PMC2750823 (Molecular cancer therapeutics, 2009).
pEC50: −log10 of the molar value.

Assays:
Mcl-1 = conditions: cited from earlier work
H1299 = conditions: cited from earlier work
[1] = tested on: RS11846 human lymphoma cell line; test: Cell viability, ATP-LITE assay; assay type: cell-based; conditions: 72 h, read-out: RS11846 EC50 (ATP-LITE assay)
Method in brief: (§1)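 Human cancer cells are grown in F12 or RPMI1640 medium with 5 mM L-glutamine, 5% FBS and penicillin/streptomycin. Cells are seeded at densities chosen by doubling time. Fresh 5% serum medium is added, and test compound is applied 24 h after seeding at varied concentrations in 0.1% DMSO. After 72 h, ATP is read with ATP-LITE reagent and normalized to DMSO-treated controls.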

PC3ML cells = test: Cell viability, ATP-LITE assay; assay type: cell-based; conditions: Homo sapiens, PC3-ML, 72 h, read-out: PC3ML EC50
Method in brief: as §1

[2] = tested on: H460 human lung cancer cell line; test: Cell viability, ATP-LITE assay; assay type: cell-based; conditions: NCI-H460, 72 h, read-out: H460 EC50
Method in brief: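 H460 cells were grown in F12 or RPMI1640 with 5 mM L-glutamine, 5% FBS and penicillin/streptomycin, then plated at 2000 cells/well. After 24 h, fresh 5% medium was added, followed by test compound at final concentrations in 0.1% DMSO. Viability was read with ATP-LITE after 72 h of treatment, and data were normalized to DMSO-treated cells.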

[3] = tested on: RS11846 human lymphoma cell line; test: Apoptosis, Annexin V-FITC and propidium iodide assay; assay type: cell-based; conditions: read-out: RS11846 EC50 (Annexin V-FITC and propidium iodide assay)
H1299 cells = test: Cell viability, ATP-LITE assay; assay type: cell-based; conditions: Homo sapiens, NCI-H1299, 72 h, read-out: H1299 EC50
[4] = Liver microsomal stability; assay type: in vitro ADME; conditions: rat, microsomes, 4 µM, pH 7.4
Plasma stability = assay type: in vitro ADME; conditions: rat, 100 µM

Compound: CN(C)CC[C@H](CSc1ccccc1)Nc1ccc(S(=O)(=O)NC(=O)c2ccc(N3CCN(Cc4ccccc4-c4ccc(Cl)cc4)CC3)cc2)cc1[N+](=O)[O-] [ABT-737]
- effectiveness against Mcl-1 (Mcl-1): not effective
- killing Mcl-1 overexpressing cell lines such as the H1299 (H1299): not effective

Compound: Cc1cc2c(C(C)C)c(O)c(O)c(C=O)c2c(O)c1-c1c(C)cc2c(C(C)C)c(O)c(O)c(C=O)c2c1O [Gossypol]
- pEC50 [1]: 5.66
- pEC50 (PC3ML cells): 5.51
- pEC50 [2]: 5.52
- pEC50 [3]: 5.37
- pEC50 (H1299 cells): 5.22

Compound: Cc1cc2c(C(C)C)c(O)c(O)cc2c(O)c1-c1c(C)cc2c(C(C)C)c(O)c(O)cc2c1O [Apogossypol]
- pEC50 [1]: 5.30
- pEC50 (PC3ML cells): 4.99
- pEC50 [2]: 5.24
- pEC50 [3]: 5.07
- Microsomal Stability (T=1 hr) [4]: 60%
- Plasma Stability (T=1 hr) (Plasma stability): 53%
